As a reminder, the pIC50 is the negative decadic logarithm of the IC50, by convention in mol/L. The pEC50 is the EC50 on a negative log10 scale, so that one unit is a factor of ten. A lower pEC50 goes with a large EC50. In general, MRT refers to a mean duration of stay, worked out from the concentration-time curve. A word on the half-life: it is the time needed for the level to fall by half in the phase considered.

Here are results for 18 compounds from ChEMBL document CHEMBL3414571, “The discovery of macrocyclic XIAP antagonists from a DNA-programmed chemistry library, and their optimization to give lead compounds with in vivo antitumor activity” (J Med Chem, 2015).

Data set [1] is described as follows: Inhibition of XIAP BIR2 (124 to 240 residues) C202A/C213G mutant (unknown origin) incubated for 60 mins by biotinylated SMAC peptide Alpha-screen assay. More on the design: species or system Homo sapiens. On the technique in general: In Alpha technology, singlet oxygen from a donor bead excites a nearby acceptor bead.
Data set [2] addresses E3 ubiquitin-protein ligase XIAP (Homo sapiens, UniProt P98170). As to the kind of experiment: Inhibition of XIAP BIR3 (241 to 356 residues) (unknown origin) incubated for 60 mins by fluoresceinated modified SMAC peptide based fluorescence polarization assay. Background: Polarisation of emitted light reports the rotation of a fluorescent probe.
Data set [3] can be described thus: Antiproliferative activity against human A875 cells assessed as inhibition of cell proliferation after 72 hrs by MTS assay. Format: functional, cell-based. The settings on record: A875, 72 h.
Another data set has as its system A549. Briefly: Antiproliferative activity against human A549 cells assessed as inhibition of cell proliferation after 72 hrs by MTS assay. Format: functional, cell-based. To be noted: A549, 72 h. For orientation: Tetrazolium dyes change colour on reduction, which living cells bring about.
In the next data set the test system is MDA-MB-231. As to the kind of experiment: Antiproliferative activity against human MDA-MB-231 cells assessed as inhibition of cell proliferation after 72 hrs by MTS assay. Format: functional, cell-based. To be noted: MDA-MB-231, 72 h.
The target of the next data set is BIR2 domain of XIAP (Homo sapiens, UniProt P98170, C202A/C213G). As to the kind of experiment: Inhibition of XIAP BIR2-3 (124 to 356 residues) C202A/C213G mutant (unknown origin) in human THP1 cells using fluoresceinated caspase-3 substrate by caspase-3 rescue assay. Format: cell-based, THP-1.
Data set [4] addresses Baculoviral IAP repeat-containing protein 2 (Homo sapiens, UniProt Q13490). Briefly: Inhibition of cIAP1 BIR2-3 (154 to 352 residues) (unknown origin) fluoresceinated dimeric SMAC peptide based fluorescence polarization assay.
Data set [5] can be described thus: Mean residence time in Balb/C mouse at 1 mg/kg, iv administered as single dose by LC-MS/MS method. Format: ADME, organism-based. To be noted: in vivo. More on the design: dose 1 mg/kg, route intravenous. The method, boiled down: (§1)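 Mice received one intravenous dose, and parent compound levels in blood were monitored over time. Plasma pharmacokinetic parameters were derived from these concentration–time profiles.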

For data set [6], the system named is Mus musculus. Briefly: AUClast in Balb/C mouse at 1 mg/kg, iv administered as single dose by LC-MS/MS method. Format: ADME, organism-based, Plasma. On the set-up: time 0 - last, dose 1 mg/kg, route intravenous. To be noted: in vivo. The essentials:
as §1

Data set [7] in a line: Half life in Balb/C mouse at 1 mg/kg, iv administered as single dose by LC-MS/MS method. Format: ADME, organism-based. More on the design: dose 1 mg/kg, route intravenous. The settings on record: in vivo. The essentials:
as §1

A short description of data set [8]: Volume of distribution at steady state in Balb/C mouse at 1 mg/kg, iv administered as single dose by LC-MS/MS method. On the set-up: dose 1 mg/kg, route intravenous. To be noted: in vivo, read-out: Vdss. Format: ADME, organism-based. The method, boiled down:
as §1

A short description of data set [9]: Half life in Balb/C mouse at 0.2 mg/kg, iv administered as single dose by LC-MS/MS method. The settings on record: in vivo. Format: ADME, organism-based. More on the design: dose 0.2 mg/kg, route intravenous. The method, boiled down: as §1
A short description of data set [10]: Mean residence time in Balb/C mouse at 0.2 mg/kg, iv administered as single dose by LC-MS/MS method. Format: ADME, organism-based. On the set-up: dose 0.2 mg/kg, route intravenous. To be noted: in vivo. The essentials: as §1
For data set [11], the system named is Mus musculus. Briefly: AUClast in Balb/C mouse at 0.2 mg/kg, iv administered as single dose by LC-MS/MS method. Format: ADME, organism-based, Plasma. On the set-up: dose 0.2 mg/kg, route intravenous, time 0 - last. To be noted: in vivo. The method, boiled down: as §1
Data set [12] is described as follows: Volume of distribution at steady state in Balb/C mouse at 0.2 mg/kg, iv administered as single dose by LC-MS/MS method. Format: ADME, organism-based. On the set-up: dose 0.2 mg/kg, route intravenous. The settings on record: in vivo, read-out: Vdss. The method, boiled down: as §1

pEC50, pIC50: −log10 of the molar value. Numbered stars: 1 amine (or outer) side, 2 acyl side, 3 side chain; on linkers, the order of the positions; unused ones are H or OH. Bridge positions count the residues as written; N and C are the ends. Square brackets hold non-standard residues; d marks the D form. Peptide text beside a SMILES is read from it. * marks the point of attachment. X1 = O=C(O)CN(CCN[*:1])CCn1cc(CCC(=O)[*:2])nn1; NMeA = CN[C@@H](C)C(=O)O; Pra = C#CC[C@H](N)C(=O)O; X2 = [N-]=[N+]=NCC*

Sequence of BIR2 domain of XIAP (P98170 whole entry C202A/C213G, looked up, the tested form may be a part): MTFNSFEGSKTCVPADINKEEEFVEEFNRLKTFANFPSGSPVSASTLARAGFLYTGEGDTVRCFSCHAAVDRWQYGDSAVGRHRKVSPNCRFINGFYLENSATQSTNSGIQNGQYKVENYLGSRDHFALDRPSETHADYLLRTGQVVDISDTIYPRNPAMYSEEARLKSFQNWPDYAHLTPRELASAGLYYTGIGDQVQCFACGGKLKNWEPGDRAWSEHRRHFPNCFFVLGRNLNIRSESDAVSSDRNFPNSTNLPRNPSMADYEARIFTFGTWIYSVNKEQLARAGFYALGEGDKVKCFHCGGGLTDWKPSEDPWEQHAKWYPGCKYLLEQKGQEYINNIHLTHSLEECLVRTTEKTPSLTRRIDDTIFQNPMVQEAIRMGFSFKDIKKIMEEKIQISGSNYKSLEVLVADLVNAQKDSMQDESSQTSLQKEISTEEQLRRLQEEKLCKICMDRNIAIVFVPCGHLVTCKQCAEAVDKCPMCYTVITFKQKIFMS
Sequence of E3 ubiquitin-protein ligase XIAP (P98170 whole entry, looked up, the tested form may be a part): as the sequence (P98170 whole entry C202A/C213G, looked up, the tested form may be a part) above, with A202C, G213C counted along it
Sequence of Baculoviral IAP repeat-containing protein 2 (Q13490 whole entry, the tested form may be a part): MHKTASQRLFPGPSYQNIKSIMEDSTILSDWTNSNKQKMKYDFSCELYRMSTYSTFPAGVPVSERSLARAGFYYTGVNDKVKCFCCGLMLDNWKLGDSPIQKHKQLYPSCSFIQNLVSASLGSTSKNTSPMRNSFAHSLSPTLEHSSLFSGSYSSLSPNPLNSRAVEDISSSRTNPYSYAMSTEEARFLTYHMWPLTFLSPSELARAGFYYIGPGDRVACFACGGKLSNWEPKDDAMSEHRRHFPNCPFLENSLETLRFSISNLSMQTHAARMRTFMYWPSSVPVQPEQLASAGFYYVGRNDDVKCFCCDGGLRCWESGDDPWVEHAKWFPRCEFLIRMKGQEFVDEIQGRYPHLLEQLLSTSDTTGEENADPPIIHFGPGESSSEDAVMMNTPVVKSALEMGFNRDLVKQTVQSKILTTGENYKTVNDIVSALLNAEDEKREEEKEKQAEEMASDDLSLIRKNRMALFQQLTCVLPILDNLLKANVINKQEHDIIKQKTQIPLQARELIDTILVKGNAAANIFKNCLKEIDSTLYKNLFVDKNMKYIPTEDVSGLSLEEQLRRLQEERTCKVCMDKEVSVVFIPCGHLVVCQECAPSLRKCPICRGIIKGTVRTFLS

Turning to `CN[C@@H](C)C(=O)N[C@H](C(=O)N1C[C@@H]2C[C@H]1C(=O)N[C@@H](Cc1ccc3ccccc3c1)C(=O)N[C@H](C(=O)O)Cc1ccc(cc1)OCc1cn2nn1)C1CCCCC1`, the figures for the pIC50 in data set [1] and in data set [2] were 5.64 and 6.63, respectively.
The corresponding values for `CN[C@@H](C)C(=O)N[C@H]1Cc2cn(nn2)CCOc2ccc(cc2)C[C@@H](C(=O)O)NC(=O)[C@H](Cc2ccccc2)NC(=O)[C@@H]2CCCN2C1=O` are less than 4.73 and 5.88.
Regarding `CN[C@@H](C)C(=O)N[C@H]1CCCCNC(=O)CCc2cn(nn2)CCN(CC(=O)O)CCNC(=O)[C@H](Cc2ccccc2)NC(=O)[C@@H]2CCCN2C1=O` (H-[NMeA]KPF[X1]; lactam 2-C), the negative-log IC50 (pIC50) in [1] was less than 4.73; in [2] it was 6.05.
The corresponding values for `CN[C@@H](C)C(=O)N[C@H]1CCCCNC(=O)CCc2cn(nn2)CCCC[C@@H](C(=O)O)NC(=O)[C@H](Cc2ccccc2)NC(=O)[C@@H]2CCCN2C1=O` are less than 4.73 and 5.87.
With `CN[C@@H](C)C(=O)N[C@H](C(=O)N1C[C@@H]2C[C@H]1C(=O)N[C@@H](Cc1ccccc1)C(=O)N[C@H](C(=O)O)Cc1ccc(cc1)OCc1cn2nn1)C(C)C`, the negative logarithm of the IC50 (pIC50) in data set [3] was less than 5.00; in the data set with A549, less than 4.60; in the data set with MDA-MB-231, 4.90; in data set [1] it was 6.86; in data set [2], 6.80. Moreover, the pEC50 at BIR2 domain of XIAP was 5.85.
In the case of `CN[C@@H](C)C(=O)N[C@H](C(=O)N1C[C@@H]2C[C@H]1C(=O)N[C@@H](Cc1cccc3ccccc13)C(=O)N[C@H](C(=O)O)Cc1ccc(cc1)OCc1cn(nn1)[C@H]1C[C@@H](C(=O)N[C@@H](Cc3cccc4ccccc34)C(=O)N[C@H](C(=O)O)Cc3ccc(cc3)OCc3cn2nn3)N(C(=O)[C@@H](NC(=O)[C@H](C)NC)C(C)C)C1)C(C)C`, the pIC50 in data set [3] is 6.37; in the data set on A549 it was less than 4.60; in the data set with MDA-MB-231 it was 6.71; in [1], 6.66; in data set [2], 7.54. Besides, the pEC50 on BIR2 domain of XIAP was 7.47.
With `CN[C@@H](C)C(=O)N[C@H](C(=O)N1C[C@@H]2C[C@H]1C(=O)N[C@@H](Cc1ccc3ccccc3c1)C(=O)N[C@H](C(=O)O)Cc1cn(nn1)[C@H]1C[C@@H](C(=O)N[C@@H](Cc3ccc4ccccc4c3)C(=O)N[C@H](C(=O)O)Cc3cn2nn3)N(C(=O)[C@@H](NC(=O)[C@H](C)NC)C(C)C)C1)C(C)C`, the negative-log IC50 (pIC50) was 5.21 in data set [3]; 8.52 in [4]; less than 4.60 with A549; 5.70 in the data set with MDA-MB-231; 6.52 in data set [1]; 7.19 in data set [2]. This compound came in with an MRT in data set [5] of 0.25 h. Moreover, at BIR2 domain of XIAP, the pEC50 was 7.31. The same compound had an AUClast in the data set with Mus musculus [6] of 1070 ng·h/mL. Further, in data set [7], the half-life is 9.6 min. In [8], the Vd came to 0.18 L/kg.
As to `C#CC[C@H](NC(=O)[C@H](C)NC)C(=O)N1CCC[C@H]1C(=O)N[C@@H](Cc1ccccc1)C(=O)N[C@@H](Cc1ccc(OCCN=[N+]=[N-])cc1)C(=O)O` (H-[NMeA][Pra]PFY(X2)-OH), the pIC50 in [1] was 6.27; in data set [2], 6.74.
`CN[C@@H](C)C(=O)N[C@H](C(=O)N1C[C@@H]2C[C@H]1C(=O)N[C@@H](Cc1ccccc1)C(=O)N[C@H](C(=O)O)Cc1ccc(cc1)NC(=O)CCc1cn2nn1)C(C)C` showed a pEC50 on BIR2 domain of XIAP of 5.17. For the same compound, the values for the pIC50 in data set [1] and in data set [2] were 5.71 and 6.96, respectively.
`CN[C@@H](C)C(=O)N[C@H](C(=O)N1C[C@@H]2C[C@H]1C(=O)N[C@@H](Cc1ccc3ccccc3c1)C(=O)N[C@H](C(=O)O)Cc1ccc(cc1)OCc1cn(nn1)[C@H]1C[C@@H](C(=O)N[C@@H](Cc3ccc4ccccc4c3)C(=O)N[C@H](C(=O)O)Cc3ccc(cc3)OCc3cn2nn3)N(C(=O)[C@@H](NC(=O)[C@H](C)NC)C2CCCCC2)C1)C1CCCCC1` had a half-life in data set [9] of 1.9 h. Besides, the pIC50 was 7.08 in [3], less than 4.60 in the data set with A549, 7.85 in the data set with MDA-MB-231 and 6.13 in [1]. For the same compound, in data set [10], the mean residence time MRT amounted to 2.5 h. For the same compound, the AUClast with Mus musculus [11] is 457 ng·h/mL. Also, the Vd in data set [12] was determined as 0.7 L/kg.
Regarding `CN[C@@H](C)C(=O)N[C@H](C(=O)N1C[C@@H]2C[C@H]1C(=O)N[C@@H](Cc1ccccc1)C(=O)N[C@H](C(=O)O)Cc1ccc(cc1)OCc1cn(nn1)[C@H]1C[C@@H](C(=O)N[C@@H](Cc3ccccc3)C(=O)N[C@H](C(=O)O)Cc3ccc(cc3)OCc3cn2nn3)N(C(=O)[C@@H](NC(=O)[C@H](C)NC)C(C)C)C1)C(C)C`, the pIC50 in data set [3] was 5.37; in the data set on A549, less than 4.60; in the data set with MDA-MB-231, 5.53; in data set [1], 8.52; in data set [2], 7.17. In addition, the pEC50 at BIR2 domain of XIAP was 7.35.
In the case of `CN[C@@H](C)C(=O)N[C@H](C(=O)N1C[C@@H]2C[C@H]1C(=O)N[C@@H](Cc1ccccc1)C(=O)N[C@H](C(=O)O)Cc1ccc(cc1)NC(=O)CCc1cn(nn1)[C@H]1C[C@@H](C(=O)N[C@@H](Cc3ccccc3)C(=O)N[C@H](C(=O)O)Cc3ccc(cc3)NC(=O)CCc3cn2nn3)N(C(=O)[C@@H](NC(=O)[C@H](C)NC)C(C)C)C1)C(C)C`, the pIC50 was less than 4.60 in the data set with A549, 5.10 in the data set with MDA-MB-231, 8.22 in data set [1] and 7.33 in data set [2]. The compound further had a pEC50 on BIR2 domain of XIAP of 7.15.
In the case of `CN[C@@H](C)C(=O)N[C@H]1CCCCNC(=O)CCc2cn(nn2)CCOc2ccc(cc2)C[C@@H](C(=O)O)NC(=O)[C@H](Cc2ccccc2)NC(=O)[C@@H]2CCCN2C1=O`, the pIC50 in [1] was less than 4.73; in data set [2] it was 5.83.
On to `CN[C@@H](C)C(=O)N[C@H]1Cc2ccc(cc2)OCc2cn(nn2)CCOc2ccc(cc2)C[C@H](C(=O)O)NC(=O)[C@H](Cc2ccccc2)NC(=O)[C@@H]2CCCN2C1=O`, for which the pIC50 in [1] was 5.10; in [2], 5.54.
The corresponding values for `CN[C@@H](C)C(=O)N[C@H]1Cc2ccc(cc2)OCc2cn(nn2)CCCOc2ccc(cc2)C[C@@H](C(=O)O)NC(=O)[C@H](Cc2ccccc2)NC(=O)[C@@H]2CCCN2C1=O` are 5.31 and 6.44.
In the case of `CN[C@@H](C)C(=O)N[C@H](C(=O)N1C[C@@H]2C[C@H]1C(=O)N[C@@H](Cc1ccc3ccccc3c1)C(=O)N[C@H](C(=O)O)Cc1ccc(cc1)OCc1cn(nn1)[C@H]1C[C@@H](C(=O)N[C@@H](Cc3ccc4ccccc4c3)C(=O)N[C@H](C(=O)O)Cc3ccc(cc3)OCc3cn2nn3)N(C(=O)[C@@H](NC(=O)[C@H](C)NC)C(C)C)C1)C(C)C`, the negative logarithm of the IC50 (pIC50) in [3] is 6.66; in the data set with A549, less than 4.60; in the data set with MDA-MB-231 it was 7.09; in [1] it was 6.48; in data set [2] it was 7.40. Besides, on BIR2 domain of XIAP, the pEC50 is 7.23.
With `CN[C@@H](C)C(=O)N[C@H](C(=O)N1C[C@@H]2C[C@H]1C(=O)N[C@@H](Cc1ccc3ccccc3c1)C(=O)N[C@H](C(=O)O)Cc1ccc(cc1)OCc1cn2nn1)C(C)(C)C`, the pIC50 was 6.08 in data set [1] and 6.67 in data set [2].
On the same counts, the results for `CN[C@@H](C)C(=O)N[C@H](C(=O)N1C[C@@H]2C[C@H]1C(=O)N[C@@H](Cc1ccccc1)C(=O)N[C@@H](C(=O)O)Cc1ccc(cc1)NC(=O)CCc1cn2nn1)C(C)C` are less than 4.73 and 6.63.
